{"source": "ChEMBL document CHEMBL3272287", "about": "“Synthesis and biological activity of new 2-substituted analogs of fluphenazine” (1976)", "assay_type_in_all_cases": "functional", "key": {"Mus musculus [1]": {"system": "Mus musculus", "test": "Cataleptogenic potency in iv dosed albino mouse assessed as reversal of imposed position administered 4 doses at quarter log intervals measured 60 to 180 mins post dose relative to fluphenazine", "outline": "(§1)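 Male albino mice (20–25 g), six per dose, given intravenous aqueous solutions (PEG 200 for one analog). Distilled water served as the negative control. About four doses were spaced at quarter-log intervals, chosen from a preliminary gross observation screen. At 60, 120 and 180 min, mice were placed with forepaws elevated 5 cm and each forepaw was scored, maximum 3. Three observers scored the mice. CD50 came from probit analysis, with doses as free base. Relative potency was calculated against fluphenazine as 1.0.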"}, "Mus musculus [2]": {"system": "Mus musculus", "test": "Cataleptogenic potency in iv dosed albino mouse assessed as reversal of imposed position administered 4 doses at quarter log intervals measured 60 to 180 mins post dose", "outline": "as §1"}, "Rattus norvegicus [3]": {"system": "Rattus norvegicus", "test": "Cataleptogenic potency in im dosed albino rat assessed as reversal of imposed position administered 4 doses at quarter log intervals measured 60 to 180 mins post dose", "outline": "(§2)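 Male albino rats (about 180 g average), groups of six, each given a single intramuscular injection into the gastrocnemius, about 0.1 ml/kg. Saline-injected controls. One observer scored forepaw-elevation catalepsy. CD50 was the dose giving 50% of the maximum catalepsy score (9 of 18 points), estimated by probit analysis. Doses were expressed as free base. Relative potency was calculated against fluphenazine as 1.0.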"}, "Rattus norvegicus [4]": {"system": "Rattus norvegicus", "test": "Cataleptogenic potency in im dosed albino rat assessed as reversal of imposed position administered 4 doses at quarter log intervals measured 60 to 180 mins post dose relative to fluphenazine", "outline": "as §2"}}, "data": [{"smiles": "N#CC(C#N)=Cc1ccc2c(c1)N(CCCN1CCN(CCO)CC1)c1ccccc1S2", "values": [{"measurement": "Ratio", "setting": "Mus musculus [1]", "value": 0.078}, {"measurement": "ED50", "setting": "Mus musculus [2]", "value": 28, "unit": "µmol/kg"}]}, {"smiles": "OCCN1CCN(CCCN2c3ccccc3Sc3ccc(C(F)(F)F)cc32)CC1", "note": "[FLUPHENAZINE]", "values": [{"measurement": "ED50", "setting": "Rattus norvegicus [3]", "value": 0.39, "unit": "µmol/kg"}, {"measurement": "ED50", "setting": "Mus musculus [2]", "value": 0.29, "unit": "µmol/kg"}]}, {"smiles": "O=[N+]([O-])c1ccc2c(c1)N(CCCN1CCN(CCO)CC1)c1ccccc1S2", "values": [{"measurement": "ED50", "setting": "Rattus norvegicus [3]", "value": 0.17, "unit": "µmol/kg"}, {"measurement": "Ratio", "setting": "Rattus norvegicus [4]", "value": 3.2}, {"measurement": "Ratio", "setting": "Mus musculus [1]", "value": 0.92}, {"measurement": "ED50", "setting": "Mus musculus [2]", "value": 2.2, "unit": "µmol/kg"}]}, {"smiles": "N#Cc1ccc2c(c1)N(CCCN1CCN(CCO)CC1)c1ccccc1S2", "values": [{"measurement": "ED50", "setting": "Rattus norvegicus [3]", "value": 0.61, "unit": "µmol/kg"}, {"measurement": "Ratio", "setting": "Rattus norvegicus [4]", "value": 0.65}, {"measurement": "Ratio", "setting": "Mus musculus [1]", "value": 0.7}, {"measurement": "ED50", "setting": "Mus musculus [2]", "value": 0.41, "unit": "µmol/kg"}]}, {"smiles": "O=[N+]([O-])/C=C/c1ccc2c(c1)N(CCCN1CCN(CCO)CC1)c1ccccc1S2", "values": [{"measurement": "Ratio", "setting": "Mus musculus [1]", "value": "<0.011"}, {"measurement": "ED50", "setting": "Mus musculus [2]", "value": "> 57", "unit": "µmol/kg"}]}]}
